# Laboratory results reported in ChEMBL document CHEMBL4257537, “Design, synthesis, and biological evaluation of m-amidophenol derivatives as a new class of antitubercular agents” (Medchemcomm, 2018).
# Columns and labels:
# [1] = system: Mycobacterium tuberculosis; experiment: Antitubercular activity against Mycobacterium tuberculosis H37Ra after 5 days by luminescence assay; type: functional; settings: 120 h
# Procedure, shortened: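 Compounds were 10-point two-fold dilutions in 7H9-Tw-OADC, top 100 µg/mL, final DMSO 2%. Controls were INH 1 µg/mL (zero growth) and DMSO (maximum growth). RLU was read daily in triplicate over days 0–5. Percent growth was fitted to a Gompertz model, and MIC was taken where the inflection point meets the lower asymptote.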
# [2] = system: Enterococcus faecalis; experiment: Toxicity in Enterococcus faecalis after 18 to 24 hrs by two-fold serial dilution method; type: organism-based
# [3] = system: RAW264.7; experiment: Cytotoxicity against mouse RAW264.7 cells after 72 hrs by MTT assay; type: cell-based; settings: RAW264.7, 72 h
# [4] = system: Mycobacterium tuberculosis; experiment: Antimycobacterial activity against Mycobacterium tuberculosis H37Rv after 7 days by microplate alamar blue assay; type: functional; settings: 168 h
# Procedure, shortened: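 Each well held a 1/100 culture dilution plus 10-point two-fold DMSO dilutions (top 100 µg/mL, final DMSO 2%). INH and RIF were the positive controls. After 7 days at 37 °C, Tween 80 and alamarBlue were added for 16–24 h. MIC was the lowest concentration preventing the blue-to-pink change.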
# [5] = system: Staphylococcus aureus; experiment: Toxicity in Staphylococcus aureus after 18 to 24 hrs by two-fold serial dilution method; type: organism-based
# [6] = Selectivity index, ratio of IC50 for mouse RAW264.7 cells to MIC for Mycobacterium tuberculosis H37Ra; type: toxicity; settings: read-out: Selectivity Index
# [7] = system: HepG2; experiment: Cytotoxicity against human HepG2 cells after 72 hrs by MTT assay; type: cell-based; settings: HepG2, 72 h
# [8] = Selectivity index, ratio of IC50 for human HepG2 cells to MIC for Mycobacterium tuberculosis H37Ra; type: toxicity; settings: read-out: Selectivity Index
# [9] = system: Escherichia coli; experiment: Toxicity in Escherichia coli after 18 to 24 hrs by two-fold serial dilution method; type: organism-based
Compound,MIC [1],also measured
O=C(Nc1cccc(O)c1)c1ccccc1,> 50 µg/mL,–
CC(C)CCc1cc(O)cc(NC(=O)C2CCCCC2)c1,> 50 µg/mL,–
O=C(Nc1cc(O)cc(Cc2ccccc2)c1)C(F)(F)F,> 50 µg/mL,–
O=C(Nc1cc(O)cc(Cc2ccccc2)c1)c1ccco1,10 µg/mL,–
CC(C)(C)C(=O)Nc1cc(O)cc(Cc2ccccc2)c1,2.5 µg/mL,–
O=C(O)c1cc(Cc2ccccc2)cc(NC(=O)c2ccccc2)c1,> 50 µg/mL,–
O=C(Nc1cc(O)cc(Cc2ccccc2)c1)c1ccc(C2CCCCC2)cc1,> 50 µg/mL,–
O=C(Nc1cc(O)cc(Cc2ccccc2)c1)c1ccc(OC(F)(F)F)cc1,10 µg/mL,–
O=C(Nc1cc(O)cc(Cc2ccccc2)c1)c1cccnc1Cl,5 µg/mL,–
Cc1ccc(C(=O)Nc2cc(O)cc(Cc3ccccc3)c2)cc1,1.25 µg/mL,–
O=C(Nc1cc(O)cc(Cc2ccccc2)c1)c1ccc(Cl)cc1Cl,5 µg/mL,–
O=C(Nc1cc(O)cc(Cc2ccccc2)c1)c1ccccc1Cl,2.5 µg/mL,–
O=C(Nc1cc(O)cc(Cc2ccccc2)c1)c1cccs1,2.5 µg/mL,–
CCC1CCC(C(=O)Nc2cc(O)cc(Cc3ccccc3)c2)CC1 (stereo unspecified),2.5 µg/mL,–
O=C(Nc1cc(O)cc(Cc2ccccc2)c1)C1CCCCC1,0.625 µg/mL,MIC [2]: > 50 µg/mL; IC50 [3]: > 323 µM; MIC [4]: 0.39 µg/mL; MIC [5]: > 50 µg/mL; selectivity ratio [6]: > 160; IC50 [7]: > 161 µM; selectivity ratio [8]: > 80; MIC [9]: > 50 µg/mL
Nc1cc(Cc2ccccc2)cc(NC(=O)c2ccccc2)c1,10 µg/mL,–
CC(=O)Nc1cc(O)cc(Cc2ccccc2)c1,> 100 µg/mL,–
Cc1nnsc1C(=O)Nc1cc(O)cc(Cc2ccccc2)c1,10 µg/mL,–
O=C(Nc1cc(O)cc(Cc2ccccc2)c1)C1CCCC1,2.5 µg/mL,–
COc1cc(Cc2ccccc2)cc(NC(=O)c2ccccc2)c1,> 50 µg/mL,–
CC(C)(C)c1ccc(C(=O)Nc2cc(O)cc(Cc3ccccc3)c2)cc1,2.5 µg/mL,–
O=C(Nc1cc(O)cc(Cc2ccccc2)c1)C1CCOCC1,6.25 µg/mL,–

Compound,MIC [1],also measured
O=C(Nc1cc(O)cc(Cc2ccccc2)c1)c1cc(C(F)(F)F)cc(C(F)(F)F)c1,> 25 µg/mL,–
O=C(Nc1cc(O)cc(Cc2ccccc2)c1)C1CC1,5 µg/mL,–
CCCCCc1cc(O)cc(NC(=O)C2CCCCC2)c1,> 50 µg/mL,–
O=C(Nc1cc(O)cc(Cc2ccccc2)c1)N1CCOCC1,12.5 µg/mL,–
Cc1ccc(C)c(Cc2cc(O)cc(NC(=O)C3CCCCC3)c2)c1,> 50 µg/mL,–
Oc1cccc(Cc2ccccc2)c1,> 50 µg/mL,–
O=C(Nc1cc(O)cc(Cc2ccccc2)c1)c1ccc(C(F)(F)F)cc1,5 µg/mL,–
CC(C)(C)C1CCC(C(=O)Nc2cc(O)cc(Cc3ccccc3)c2)CC1 (stereo unspecified),> 50 µg/mL,–
O=C(Nc1cc(O)cc(Cc2ccccc2)c1)C12CC3CC(CC(C3)C1)C2,> 50 µg/mL,–
O=C(Nc1cc(O)cc(Cc2ccccc2)c1)c1ccccc1,5 µg/mL,MIC [2]: > 50 µg/mL; IC50 [3]: > 330 µM; MIC [4]: 0.39 µg/mL; MIC [5]: > 50 µg/mL; selectivity ratio [6]: > 20; IC50 [7]: > 330 µM; selectivity ratio [8]: > 20; MIC [9]: > 50 µg/mL
O=C(Nc1cc(O)cc(C(O)c2ccccc2)c1)c1ccccc1 (stereo unspecified),> 50 µg/mL,–
O=C(Nc1cc(O)cc(Cc2ccccc2)c1)c1ccc(F)c(Cl)c1,5 µg/mL,–
CCCc1cc(O)cc(NC(=O)C2CCCCC2)c1,> 50 µg/mL,–
O=C(Nc1cc(O)cc(Cc2ccccc2)c1)c1ccc([N+](=O)[O-])cc1,> 50 µg/mL,–
O=C(Nc1cc(O)cc(Cc2ccccc2)c1)c1cccc(Cl)c1,2.5 µg/mL,–
O=C(Nc1cc(O)cc(Cc2ccccc2)c1)c1ccc(Cl)cc1,2.5 µg/mL,–
CC(C)C(=O)Nc1cc(O)cc(Cc2ccccc2)c1,5 µg/mL,–
CC1(C)S[C@@H]2[C@H](NC(=O)[C@H](N)c3ccc(O)cc3)C(=O)N2[C@H]1C(=O)O [AMOXICILLIN],–,MIC [5]: 0.78 µg/mL
NNC(=O)c1ccncc1 [ISONIAZID],0.1 µg/mL,MIC [4]: 0.41 µg/mL
CC1COc2c(N3CCN(C)CC3)c(F)cc3c(=O)c(C(=O)O)cn1c23 (stereo unspecified) [OFLOXACIN],–,MIC [5]: 0.31 µg/mL; MIC [9]: 1.25 µg/mL
CO[C@H]1/C=C/O[C@@]2(C)Oc3c(C)c(O)c4c(O)c(c(/C=N/N5CCN(C)CC5)c(O)c4c3C2=O)NC(=O)/C(C)=C\C=C\[C@H](C)[C@H](O)[C@@H](C)[C@@H](O)[C@@H](C)[C@H](OC(C)=O)[C@@H]1C [RIFAMPIN],–,MIC [4]: 0.003 µg/mL
